Legend:
Assay type in all cases: functional
EKVX = test: Growth inhibition of human EKVX cells at 10 uM after 48 hrs by coulter counting; conditions: read-out: GI
Summary of the method: (§1)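 Single-dose primary screen across the full NCI 60-cell-line panel. Stocks were made in DMSO and diluted in PBS to a final DMSO below 1%. Cultures at 6 × 10⁴ cells/ml were run in duplicate wells alongside PBS/DMSO vehicle controls at 37 °C in humidified 5% CO₂. Data were expressed as percent growth of treated cells.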

UACC-257 = test: Growth inhibition of human UACC257 cells at 10 uM after 48 hrs by coulter counting; conditions: UACC-257, 48 h, read-out: GI
Summary of the method: (§2)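 Single-dose screen in the NCI 60 human tumor cell line panel (nine subpanels). Compounds dissolved in DMSO and diluted in phosphate buffered saline, keeping final DMSO below 1%. Added in duplicate wells to cells at 6 × 10⁴ cells/ml. Controls held PBS and DMSO at matching dilutions. Incubated at 37 °C, humidified, 5% CO₂. Reported as percent growth of treated cells.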

NCI-H226 = test: Growth inhibition of human NCI-H226 cells at 10 uM after 48 hrs by coulter counting; conditions: NCI-H226, 48 h, read-out: GI; summary of the method: as §1
CCRF-CEM = test: Growth inhibition of human CCRF-CEM cells at 10 uM after 48 hrs by coulter counting; conditions: read-out: GI; summary of the method: as §1
HT-29 = test: Growth inhibition of human HT-29 cells at 10 uM after 48 hrs by coulter counting; conditions: HT-29, 48 h, read-out: GI; summary of the method: as §1
SK-MEL-5 = test: Growth inhibition of human SK-MEL-5 cells at 10 uM after 48 hrs by coulter counting; conditions: SK-MEL-5, 48 h, read-out: GI; summary of the method: as §1
OVCAR-8 = test: Growth inhibition of human OVCAR8 cells at 10 uM after 48 hrs by coulter counting; conditions: OVCAR-8, 48 h, read-out: GI; summary of the method: as §1
A549 = test: Growth inhibition of human A549 cells at 10 uM after 48 hrs by coulter counting; conditions: A549, 48 h, read-out: GI; summary of the method: as §1
MDA-MB-435 = test: Growth inhibition of human MDA-MB-435 cells at 10 uM after 48 hrs by coulter counting; conditions: MDA-MB-435, 48 h, read-out: GI; summary of the method: as §1
NCI/ADR-RES = test: Growth inhibition of human NCI/ADR-RES cells at 10 uM after 48 hrs by coulter counting; conditions: read-out: GI; summary of the method: as §1
SK-MEL-28 = test: Growth inhibition of human SK-MEL-28 cells at 10 uM after 48 hrs by coulter counting; conditions: SK-MEL-28, 48 h, read-out: GI; summary of the method: as §1
SN12C = test: Growth inhibition of human SN12C cells at 10 uM after 48 hrs by coulter counting; conditions: read-out: GI; summary of the method: as §1
HOP-62 = test: Growth inhibition of human HOP62 cells at 10 uM after 48 hrs by coulter counting; conditions: HOP-62, 48 h, read-out: GI; summary of the method: as §1
ACHN = test: Growth inhibition of human ACHN cells at 10 uM after 48 hrs by coulter counting; conditions: read-out: GI; summary of the method: as §1
DU-145 = test: Growth inhibition of human DU145 cells at 10 uM after 48 hrs by coulter counting; conditions: DU-145, 48 h, read-out: GI; summary of the method: as §1
NCI-H23 = test: Growth inhibition of human NCI-H23 cells at 10 uM after 48 hrs by coulter counting; conditions: NCI-H23, 48 h, read-out: GI; summary of the method: as §1
RPMI-8226 = test: Growth inhibition of human RPMI8226 cells at 10 uM after 48 hrs by coulter counting; conditions: RPMI-8226, 48 h, read-out: GI; summary of the method: as §1
[1] = Growth inhibition of human NCI-322M cells at 10 uM after 48 hrs by coulter counting; conditions: read-out: GI; summary of the method: as §1
KM12 = test: Growth inhibition of human KM12 cells at 10 uM after 48 hrs by coulter counting; conditions: KM12, 48 h, read-out: GI; summary of the method: as §1
U-251 = test: Growth inhibition of human U251 cells at 10 uM after 48 hrs by coulter counting; conditions: U-251, 48 h, read-out: GI; summary of the method: as §2
CAKI-1 = test: Growth inhibition of human Caki1 cells at 10 uM after 48 hrs by coulter counting; conditions: CAKI-1, 48 h, read-out: GI; summary of the method: as §1
T47D = test: Growth inhibition of human T47D cells at 10 uM after 48 hrs by coulter counting; conditions: read-out: GI; summary of the method: as §2
786-0 = test: Growth inhibition of human 786-0 cells at 10 uM after 48 hrs by coulter counting; conditions: 786-0, 48 h, read-out: GI; summary of the method: as §1
LOX IMVI = test: Growth inhibition of human LOXIMVI cells at 10 uM after 48 hrs by coulter counting; conditions: read-out: GI; summary of the method: as §1
HCT-15 = test: Growth inhibition of human HCT15 cells at 10 uM after 48 hrs by coulter counting; conditions: HCT-15, 48 h, read-out: GI; summary of the method: as §1
SNB-75 = test: Growth inhibition of human SNB75 cells at 10 uM after 48 hrs by coulter counting; conditions: SNB-75, 48 h, read-out: GI; summary of the method: as §1
TK-10 = test: Growth inhibition of human TK10 cells at 10 uM after 48 hrs by coulter counting; conditions: TK-10, 48 h, read-out: GI; summary of the method: as §2
NCI-H522 = test: Growth inhibition of human NCI-H522 cells at 10 uM after 48 hrs by coulter counting; conditions: NCI-H522, 48 h, read-out: GI; summary of the method: as §1
HCT-116 = test: Growth inhibition of human HCT116 cells at 10 uM after 48 hrs by coulter counting; conditions: HCT-116, 48 h, read-out: GI; summary of the method: as §1
NCI-H460 = test: Growth inhibition of human NCI-H460 cells at 10 uM after 48 hrs by coulter counting; conditions: NCI-H460, 48 h, read-out: GI; summary of the method: as §1
SK-MEL-2 = test: Growth inhibition of human SK-MEL-2 cells at 10 uM after 48 hrs by coulter counting; conditions: SK-MEL-2, 48 h, read-out: GI; summary of the method: as §1
UO-31 = test: Growth inhibition of human UO31 cells at 10 uM after 48 hrs by coulter counting; conditions: UO-31, 48 h, read-out: GI; summary of the method: as §2
HL-60(TB) = test: Growth inhibition of human HL-60(TB) cells at 10 uM after 48 hrs by coulter counting; conditions: HL-60, 48 h, read-out: GI
Summary of the method: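 Test compound was dissolved in DMSO and diluted in phosphate-buffered saline to a final DMSO level below 1%. Dilutions were plated in duplicate with cell culture at 6 × 10⁴ cells/ml. Vehicle controls held PBS and DMSO at matching dilutions. Incubation was at 37 °C, humidified, under 5% CO₂. Data were reported as percent growth of treated cells.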

SF-268 = test: Growth inhibition of human SF268 cells at 10 uM after 48 hrs by coulter counting; conditions: SF-268, 48 h, read-out: GI; summary of the method: as §1
BT-549 = test: Growth inhibition of human BT549 cells at 10 uM after 48 hrs by coulter counting; conditions: BT-549, 48 h, read-out: GI; summary of the method: as §1
UACC-62 = test: Growth inhibition of human UACC62 cells at 10 uM after 48 hrs by coulter counting; conditions: UACC-62, 48 h, read-out: GI; summary of the method: as §2
SNB-19 = test: Growth inhibition of human SNB19 cells at 10 uM after 48 hrs by coulter counting; conditions: SNB-19, 48 h, read-out: GI; summary of the method: as §1
A498 = test: Growth inhibition of human A498 cells at 10 uM after 48 hrs by coulter counting; conditions: A498, 48 h, read-out: GI; summary of the method: as §1
M14 = test: Growth inhibition of human M14 cells at 10 uM after 48 hrs by coulter counting; conditions: M14, 48 h, read-out: GI; summary of the method: as §1
SF-295 = test: Growth inhibition of human SF295 cells at 10 uM after 48 hrs by coulter counting; conditions: SF-295, 48 h, read-out: GI; summary of the method: as §1
K562 = test: Growth inhibition of human K562 cells at 10 uM after 48 hrs by coulter counting; conditions: K562, 48 h, read-out: GI; summary of the method: as §1
MCF7 = test: Growth inhibition of human MCF7 cells at 10 uM after 48 hrs by coulter counting; conditions: MCF7, 48 h, read-out: GI; summary of the method: as §1
MOLT-4 = test: Growth inhibition of human MOLT4 cells at 10 uM after 48 hrs by coulter counting; conditions: MOLT-4, 48 h, read-out: GI; summary of the method: as §1

With `CCN1CC2=C(N=C3SC=C(C)N3C2c2cccs2)/C(=C/c2cccs2)C1` (stereo not drawn) the inhibition of growth at 10 µM (EKVX) was 17.7%, the inhibition of growth at 10 µM (UACC-257) was greater than 10% and the inhibition of growth at 10 µM (NCI-H226) was greater than 10%. It also gave an inhibition of growth at 10 µM (CCRF-CEM) greater than 10%, an inhibition of growth at 10 µM (HT-29) greater than 10% and an inhibition of growth at 10 µM (SK-MEL-5) greater than 10%. For the same compound, the inhibition of growth at 10 µM (OVCAR-8) was greater than 10%, the inhibition of growth at 10 µM (A549) was greater than 10% and the inhibition of growth at 10 µM (MDA-MB-435) was greater than 10%. It also gave an inhibition of growth at 10 µM (NCI/ADR-RES) greater than 10%, an inhibition of growth at 10 µM (SK-MEL-28) greater than 10% and an inhibition of growth at 10 µM (SN12C) greater than 10%. For the same compound, the inhibition of growth at 10 µM (HOP-62) was greater than 10%, the inhibition of growth at 10 µM (ACHN) was greater than 10% and the inhibition of growth at 10 µM (DU-145) was greater than 10%. For the same compound, the inhibition of growth at 10 µM (NCI-H23) was greater than 10%, the inhibition of growth at 10 µM (RPMI-8226) was greater than 10% and the inhibition of growth at 10 µM [1] was greater than 10%. For the same compound, the inhibition of growth at 10 µM (KM12) was greater than 10%, the inhibition of growth at 10 µM (U-251) was greater than 10% and the inhibition of growth at 10 µM (CAKI-1) was greater than 10%. For the same compound, the inhibition of growth at 10 µM (T47D) was greater than 10%, the inhibition of growth at 10 µM (786-0) was greater than 10% and the inhibition of growth at 10 µM (LOX IMVI) was greater than 10%. The inhibition of growth at 10 µM (HCT-15) was greater than 10%, the inhibition of growth at 10 µM (SNB-75) was 13.6% and the inhibition of growth at 10 µM (TK-10) was greater than 10%. It also gave an inhibition of growth at 10 µM (NCI-H522) greater than 10%, an inhibition of growth at 10 µM (HCT-116) greater than 10% and an inhibition of growth at 10 µM (NCI-H460) greater than 10%. It also gave an inhibition of growth at 10 µM (SK-MEL-2) greater than 10%, an inhibition of growth at 10 µM (UO-31) of 21.8% and an inhibition of growth at 10 µM (HL-60(TB)) greater than 10%. For the same compound, the inhibition of growth at 10 µM (SF-268) was greater than 10%, the inhibition of growth at 10 µM (BT-549) was greater than 10% and the inhibition of growth at 10 µM (UACC-62) was greater than 10%. The inhibition of growth at 10 µM (SNB-19) was greater than 10%, the inhibition of growth at 10 µM (A498) was greater than 10% and the inhibition of growth at 10 µM (M14) was greater than 10%. For the same compound, the inhibition of growth at 10 µM (SF-295) was greater than 10%, the inhibition of growth at 10 µM (K562) was greater than 10% and the inhibition of growth at 10 µM (MCF7) was greater than 10%. The inhibition of growth at 10 µM (MOLT-4) was greater than 10%.
